Laboratory results taken from ChEMBL document CHEMBL1926632, “Cytotoxic triterpenoid saponins from Lysimachia clethroides” (J Nat Prod, 2011).

Tests used:
Format in all cases: functional, cell-based
A-375 = test: Cytotoxicity against human A375 cells by MTT assay
Procedure, shortened: (§1)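 MTT read-out following a previously published method. Cell origins: HT-29 colon cancer, HePG2 hepatoma, BGC-823 gastric cancer, A549 lung epithelial, A375 amelanotic melanoma, all human. Paclitaxel served as positive control in the same panel.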

BGC-823 = test: Cytotoxicity against human BGC823 cells by MTT assay; procedure, shortened: as §1
HT-29 = test: Cytotoxicity against human HT-29 cells by MTT assay; procedure, shortened: as §1
HepG2 = test: Cytotoxicity against human HepG2 cells by MTT assay; procedure, shortened: as §1
A549 = test: Cytotoxicity against human A549 cells by MTT assay; procedure, shortened: as §1

Row | Structure (SMILES) | IC50 (A-375) | IC50 (BGC-823) | IC50 (HT-29) | IC50 (HepG2) | IC50 (A549)
1 | CC(=O)OC[C@H]1O[C@@H](O[C@H]2[C@H](O[C@H]3CC[C@]4(C)[C@H]5CC[C@]67OC[C@@]8(CCC(C)(C)C[C@H]86)[C@H](O)C[C@@]7(C)[C@]5(C)CC[C@H]4C3(C)C)OC[C@H](O[C@@H]3O[C@H](CO)[C@@H](O)[C@H](O)[C@H]3O[C@@H]3O[C@@H](C)[C@H](O)[C@@H](O)[C@H]3O)[C@@H]2O)[C@H](O)[C@@H](O)[C@@H]1O [CLETHROIDOSIDE E] | > 10 µM | 8.05 µM | 1.4 µM | 6.26 µM | > 10 µM
2 | CC1(C)[C@@H](O[C@@H]2OC[C@H](O[C@@H]3O[C@H](CO)[C@@H](O)[C@H](O)[C@H]3O)[C@H](O)[C@H]2O[C@@H]2O[C@H](CO)[C@@H](O)[C@H](O)[C@H]2O)CC[C@]2(C)[C@H]3CC[C@]45OC[C@@]6(CC[C@](C)(CO)C[C@H]64)[C@H](O)C[C@@]5(C)[C@]3(C)CC[C@@H]12 [ARDISIANOSIDE E] | 1.71 µM | 1.14 µM | 1.81 µM | 0.75 µM | 2.47 µM
3 | CC(=O)O[C@H]1C(=O)[C@@]2(C)[C@H]([C@H](OC(=O)c3ccccc3)[C@]3(O)C[C@H](OC(=O)[C@H](O)[C@@H](NC(=O)c4ccccc4)c4ccccc4)C(C)=C1C3(C)C)[C@]1(OC(C)=O)CO[C@@H]1C[C@@H]2O [PACLITAXEL] | 0.0049 µM | – | 0.00394 µM | 0.0044 µM | 0.0449 µM
4 | C[C@@H]1O[C@@H](O[C@H]2[C@H](O[C@H]3CO[C@@H](O[C@H]4CC[C@]5(C)[C@H]6CC[C@]78OC[C@@]9(CCC(C)(C)C[C@H]97)C(=O)C[C@@]8(C)[C@]6(C)CC[C@H]5C4(C)C)[C@H](O[C@@H]4O[C@H](CO)[C@@H](O)[C@H](O)[C@H]4O)[C@H]3O)O[C@H](CO)[C@@H](O)[C@@H]2O)[C@H](O)[C@H](O)[C@H]1O [CLETHROIDOSIDE C] | 1.14 µM | 1.93 µM | 1.99 µM | 1.48 µM | 2.62 µM
5 | C[C@@H]1O[C@@H](O[C@H]2[C@H](O[C@H]3CO[C@@H](O[C@H]4CC[C@]5(C)[C@H]6CC[C@]78OC[C@@]9(CCC(C)(C)C[C@H]97)[C@H](O)C[C@@]8(C)[C@]6(C)CC[C@H]5C4(C)C)[C@H](O[C@@H]4O[C@H](CO)[C@@H](O)[C@H](O)[C@H]4O)[C@H]3O)O[C@H](CO)[C@@H](O)[C@@H]2O)[C@H](O)[C@H](O)[C@H]1O | 2.13 µM | 2.07 µM | 1.96 µM | 0.99 µM | 1.95 µM
6 | CC1(C)CC[C@]23CO[C@@]4(CC[C@@H]5[C@@]6(C)CC[C@H](O[C@@H]7OC[C@H](O[C@@H]8O[C@H](CO)[C@@H](O)[C@H](O)[C@H]8O[C@@H]8OC[C@@H](O)[C@H](O)[C@H]8O)[C@H](O)[C@H]7O[C@@H]7O[C@H](CO)[C@@H](O)[C@H](O)[C@H]7O)C(C)(C)[C@@H]6CC[C@@]5(C)[C@]4(C)C[C@H]2O)[C@@H]3C1 [LYSIKOKIANOSIDE 1] | 1.94 µM | 1.75 µM | 1.96 µM | 1 µM | 1.91 µM
7 | CC(=O)O[C@H]1[C@H](OC(C)=O)[C@]23CO[C@@]4(CC[C@@H]5[C@@]6(C)CC[C@H](O[C@@H]7OC[C@H](O[C@@H]8O[C@H](CO)[C@@H](O)[C@H](O)[C@H]8O[C@@H]8OC[C@@H](O)[C@H](O)[C@H]8O)[C@H](O)[C@H]7O[C@@H]7O[C@H](CO)[C@@H](O)[C@H](O)[C@H]7O)C(C)(C)[C@@H]6CC[C@@]5(C)[C@]4(C)C[C@H]2O)[C@@H]3CC1(C)C [CLETHROIDOSIDE F] | 2.19 µM | 1.95 µM | 2.04 µM | 1.26 µM | 2.28 µM
8 | CC1(C)CC[C@]23CO[C@@]4(CC[C@@H]5[C@@]6(C)CC[C@H](O[C@@H]7OC[C@H](O[C@@H]8O[C@H](CO)[C@@H](O)[C@H](O)[C@H]8O[C@@H]8OC[C@@H](O)[C@H](O)[C@H]8O)[C@H](O)[C@H]7O[C@@H]7O[C@H](CO)[C@@H](O)[C@H](O)[C@H]7O)C(C)(C)[C@@H]6CC[C@@]5(C)[C@]4(C)CC2=O)[C@@H]3C1 [CLETHROIDOSIDE D] | 1.91 µM | 1.36 µM | 1.98 µM | 1.73 µM | 2.36 µM
